From ChEMBL document CHEMBL1208689, “5-Lipoxygenase-activating protein inhibitors. Part 3: 3-{3-tert-Butylsulfanyl-1-[4-(5-methoxy-pyrimidin-2-yl)-benzyl]-5-(5-methyl-pyridin-2-ylmethoxy)-1H-indol-2-yl]-2,2-dimethyl-propionic acid (AM643)-A potent FLAP inhibitor suitable for topical administration” (Bioorg Med Chem Lett, 2010)
pIC50: −log10 of the molar value. The source made the active and inactive calls. The calls are words filed in the database; no cut-off is given here.

Tests used:
[1] = biological target: T1, Arachidonate 5-lipoxygenase-activating protein (Homo sapiens, UniProt P20292); test: Binding affinity to FLAP in human PMN by radioligand displacement assay
T1 sequence (P20292 whole entry): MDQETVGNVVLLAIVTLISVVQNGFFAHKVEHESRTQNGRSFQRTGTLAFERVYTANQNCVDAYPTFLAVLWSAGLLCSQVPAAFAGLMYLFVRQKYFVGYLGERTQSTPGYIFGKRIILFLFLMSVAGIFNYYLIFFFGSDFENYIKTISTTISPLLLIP
Procedure, shortened: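 Tritiated-ligand displacement from FLAP-containing membranes; IC50, n = 6.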

[2] = Inhibition of […]-induced LTB4 synthesis in human leukocytes; assay type: functional, cell-based; conditions: Leukocyte
Procedure, shortened: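 Human leukocytes stimulated with calcium ionophore […]; LTB4 synthesis measured; IC50.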

[3] = system: Blood; test: Inhibition of […]-induced LTB4 synthesis in human whole blood after 15 mins; assay type: functional, tissue-based; conditions: 0.25 h
[4] = system: Blood; test: Inhibition of […]-induced LTB4 synthesis in human whole blood after 5 hrs; assay type: functional, tissue-based
[5] = system: Blood; test: Inhibition of […]-induced LTB4 synthesis in mouse whole blood after 15 mins; assay type: functional, tissue-based; conditions: 0.25 h
[6] = system: Blood; test: Inhibition of […]-induced LTB4 synthesis in mouse whole blood after 4 hrs; assay type: functional, tissue-based
[7] = system: Blood; test: Inhibition of […]-induced LTB4 synthesis in rat whole blood after 15 mins; assay type: functional, tissue-based; conditions: 0.25 h
[8] = system: Blood; test: Inhibition of […]-induced LTB4 synthesis in rat whole blood after 4 hrs; assay type: functional, tissue-based
[9] = biological target: Cytochrome P450 3A4 (Homo sapiens, UniProt P08684); test: Inhibition of CYP3A4; assay type: ADME
Cytochrome P450 3A4, sequence (P08684 whole entry): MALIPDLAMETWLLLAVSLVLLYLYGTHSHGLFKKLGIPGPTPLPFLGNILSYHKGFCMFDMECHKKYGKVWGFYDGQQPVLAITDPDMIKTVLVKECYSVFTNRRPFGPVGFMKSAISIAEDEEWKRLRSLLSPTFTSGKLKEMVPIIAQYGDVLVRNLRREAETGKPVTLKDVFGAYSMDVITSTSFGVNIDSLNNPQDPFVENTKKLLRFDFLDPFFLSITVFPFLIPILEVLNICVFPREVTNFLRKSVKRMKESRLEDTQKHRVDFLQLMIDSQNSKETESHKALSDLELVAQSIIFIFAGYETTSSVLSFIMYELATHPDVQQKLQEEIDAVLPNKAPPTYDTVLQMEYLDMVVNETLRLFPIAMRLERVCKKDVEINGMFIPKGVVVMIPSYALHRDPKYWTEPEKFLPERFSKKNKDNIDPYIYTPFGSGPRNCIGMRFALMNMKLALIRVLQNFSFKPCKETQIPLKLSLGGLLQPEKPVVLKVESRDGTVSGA

[10] = biological target: Cytochrome P450 2D6 (Homo sapiens, UniProt P10635); test: Inhibition of CYP2D6; assay type: ADME
Cytochrome P450 2D6, sequence (P10635 whole entry): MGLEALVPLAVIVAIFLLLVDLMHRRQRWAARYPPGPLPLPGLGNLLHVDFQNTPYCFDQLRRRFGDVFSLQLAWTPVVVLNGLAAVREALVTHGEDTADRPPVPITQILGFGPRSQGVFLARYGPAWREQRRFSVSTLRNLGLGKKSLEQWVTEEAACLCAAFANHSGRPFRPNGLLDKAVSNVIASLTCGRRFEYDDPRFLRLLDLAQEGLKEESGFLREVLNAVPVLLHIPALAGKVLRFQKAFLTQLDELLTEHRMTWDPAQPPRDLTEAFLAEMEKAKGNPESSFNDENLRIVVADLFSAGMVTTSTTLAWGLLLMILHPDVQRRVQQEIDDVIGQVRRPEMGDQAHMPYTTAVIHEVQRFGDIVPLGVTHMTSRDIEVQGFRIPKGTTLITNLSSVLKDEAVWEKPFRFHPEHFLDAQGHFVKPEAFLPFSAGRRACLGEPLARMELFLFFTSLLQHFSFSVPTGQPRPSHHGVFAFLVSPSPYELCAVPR

[11] = biological target: Cytochrome P450 2C9 (Homo sapiens, UniProt P11712); test: Inhibition of CYP2C9; assay type: ADME
Cytochrome P450 2C9, sequence (P11712 whole entry): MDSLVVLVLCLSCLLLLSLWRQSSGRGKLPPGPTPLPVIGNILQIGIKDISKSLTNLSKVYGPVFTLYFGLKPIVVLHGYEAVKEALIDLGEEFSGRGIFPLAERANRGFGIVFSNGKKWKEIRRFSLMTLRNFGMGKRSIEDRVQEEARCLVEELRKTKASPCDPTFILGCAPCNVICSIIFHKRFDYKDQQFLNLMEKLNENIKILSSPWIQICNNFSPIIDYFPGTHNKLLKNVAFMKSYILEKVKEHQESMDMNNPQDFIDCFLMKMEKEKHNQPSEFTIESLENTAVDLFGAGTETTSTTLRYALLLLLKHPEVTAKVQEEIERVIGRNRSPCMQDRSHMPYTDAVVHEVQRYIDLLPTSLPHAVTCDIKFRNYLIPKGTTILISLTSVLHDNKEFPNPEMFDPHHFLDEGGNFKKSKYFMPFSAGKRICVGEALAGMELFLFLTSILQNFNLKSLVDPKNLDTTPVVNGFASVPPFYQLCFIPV

[12] = biological target: Prostaglandin G/H synthase 1 (Homo sapiens, UniProt P23219); test: Inhibition of COX1
Prostaglandin G/H synthase 1, sequence (P23219 whole entry): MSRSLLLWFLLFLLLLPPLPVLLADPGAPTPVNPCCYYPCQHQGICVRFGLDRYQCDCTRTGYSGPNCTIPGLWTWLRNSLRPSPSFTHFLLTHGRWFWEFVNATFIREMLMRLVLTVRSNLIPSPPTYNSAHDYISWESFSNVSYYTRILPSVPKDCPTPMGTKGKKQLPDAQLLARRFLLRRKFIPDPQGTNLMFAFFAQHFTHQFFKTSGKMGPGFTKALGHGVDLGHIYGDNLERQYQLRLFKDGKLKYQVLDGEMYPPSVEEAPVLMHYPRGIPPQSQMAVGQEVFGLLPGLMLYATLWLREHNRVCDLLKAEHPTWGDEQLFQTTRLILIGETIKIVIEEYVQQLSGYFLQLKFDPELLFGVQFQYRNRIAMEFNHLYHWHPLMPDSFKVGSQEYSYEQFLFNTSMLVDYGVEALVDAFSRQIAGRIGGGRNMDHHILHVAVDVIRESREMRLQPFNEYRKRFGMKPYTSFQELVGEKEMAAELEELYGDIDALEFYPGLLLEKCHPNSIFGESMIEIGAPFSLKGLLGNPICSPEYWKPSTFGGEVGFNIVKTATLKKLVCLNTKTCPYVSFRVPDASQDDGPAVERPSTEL

[13] = biological target: T2, Prostaglandin G/H synthase 2 (Homo sapiens, UniProt P35354); test: Inhibition of COX2
T2 sequence (P35354 whole entry): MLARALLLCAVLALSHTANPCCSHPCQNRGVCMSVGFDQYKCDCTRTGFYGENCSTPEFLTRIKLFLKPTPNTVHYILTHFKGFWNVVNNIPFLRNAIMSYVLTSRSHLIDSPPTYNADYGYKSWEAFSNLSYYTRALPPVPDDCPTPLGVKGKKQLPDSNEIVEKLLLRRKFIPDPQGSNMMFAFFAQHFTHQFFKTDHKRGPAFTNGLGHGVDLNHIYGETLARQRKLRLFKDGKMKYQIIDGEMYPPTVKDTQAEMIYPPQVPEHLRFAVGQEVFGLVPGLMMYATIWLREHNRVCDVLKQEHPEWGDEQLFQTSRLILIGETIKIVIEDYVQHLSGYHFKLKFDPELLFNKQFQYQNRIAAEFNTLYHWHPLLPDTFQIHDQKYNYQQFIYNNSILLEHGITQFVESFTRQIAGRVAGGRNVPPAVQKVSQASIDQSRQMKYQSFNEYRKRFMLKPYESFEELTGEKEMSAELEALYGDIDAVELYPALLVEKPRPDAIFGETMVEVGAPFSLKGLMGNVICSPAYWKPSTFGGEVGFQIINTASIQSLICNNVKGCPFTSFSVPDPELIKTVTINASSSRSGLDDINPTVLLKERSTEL

[14] = system: Mus musculus; test: Inhibition of arachidonic acid-induced ear edema in mouse at 30 mg/kg, po administered 4 hrs before arachidonic acid challenge; assay type: functional
Procedure, shortened: (§1)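 Mice given 30 mg/kg orally in 0.5% methocel 4 h before AA (4 mg in 40 µL ethanol) on one ear, ethanol alone on the other. After 30 min, 6 mm punches weighed and assayed for LTB4 and CysLTs. n = 3/group; means ± SEM; two-tailed t-test versus vehicle.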

[15] = Solubility of the compound in propylene glycol; assay type: physicochemical
[16] = Solubility of the compound in transcutol; assay type: physicochemical
[17] = Solubility of the compound in water; assay type: physicochemical; conditions: buffer
[18] = system: Mus musculus; test: Inhibition of arachidonic acid-induced cysteinyl leukotriene production in mouse ear at 30 mg/kg, po administered 4 hrs before arachidonic acid challenge; assay type: functional; procedure, shortened: as §1
[19] = system: Mus musculus; test: Inhibition of arachidonic acid-induced LTB4 production in mouse ear at 30 mg/kg, po administered 4 hrs before arachidonic acid challenge; assay type: functional; procedure, shortened: as §1
[20] = system: Mus musculus; test: Inhibition of arachidonic acid-induced cysteinyl leukotriene production in topically dosed mouse ear; assay type: functional, organism-based
Procedure, shortened: (§2)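 AA (4 mg/ear in ethanol) applied topically to mouse ear, compound applied topically at 0.01% or 0.1%. After 30 min, 6 mm ear punches weighed and assayed for CysLTs and LTB4. n = 3/group; means ± SEM; ANOVA with Dunnett's post hoc test, or t-test, versus vehicle.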

[21] = system: Mus musculus; test: Inhibition of arachidonic acid-induced LTB4 production in topically dosed mouse ear; assay type: functional, organism-based; procedure, shortened: as §2
[22] = system: Mus musculus; test: Inhibition of arachidonic acid-induced ear edema in topically dosed mouse at 0.1%; assay type: functional; procedure, shortened: as §2
[23] = system: Mus musculus; test: Inhibition of arachidonic acid-induced cysteinyl leukotriene production in topically dosed mouse at 0.1%; assay type: functional; procedure, shortened: as §2
[24] = system: Mus musculus; test: Inhibition of arachidonic acid-induced LTB4 production in topically dosed mouse at 0.1%; assay type: functional; procedure, shortened: as §2
[25] = system: Mus musculus; test: Inhibition of arachidonic acid-induced ear edema in topically dosed mouse at 1 to 10%; assay type: functional, organism-based
[26] = system: Mus musculus; test: Inhibition of arachidonic acid-induced cysteinyl leukotriene production in topically dosed mouse at 1 to 10%; assay type: functional, organism-based
[27] = system: Mus musculus; test: Inhibition of arachidonic acid-induced LTB4 production in topically dosed mouse at 1 to 10%; assay type: functional, organism-based
[28] = system: Rattus norvegicus; test: Skin irritant activity in abraded rat skin model treated topically after 72 hrs; assay type: ADME, organism-based; conditions: in vivo, topical_or_ocular
Procedure, shortened: (§3)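 Healthy male rats shaved and skin abraded; 2 mL of 10 mg/mL solution in topical vehicle applied over 20% of body area, occluded 24 h, site then cleaned. Draize scoring for erythema/edema and body weight followed over 72 h.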

[29] = organism: Rattus norvegicus; test: Toxicity in rat assessed as change in body weight after 72 hrs; assay type: organism-based; conditions: in vivo; procedure, shortened: as §3
[30] = Terminal half life in rat at 1 mg/kg, iv; assay type: ADME, organism-based; set-up: dose 1 mg/kg, route intravenous; conditions: in vivo, read-out: beta t1/2 (converted)
Procedure, shortened: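 Rat given 1 mg/kg intravenously in 10% EtOH/40% PEG400/50% water; plasma concentration–time profile used for terminal half-life.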

[31] = Drug level in mouse plasma at 30 mg/kg, po after 4.5 hrs; conditions: read-out: Drug uptake
[32] = system: Rattus norvegicus; test: Skin irritant activity in abraded rat skin model at 10 mg/mL (2 mL), topical after 72 hrs; conditions: in vivo
[33] = system: Rattus norvegicus; test: as above; conditions: in vivo; remark: listed apart in the source

pIC50 [1]: 8.70
pIC50 [2]: 9.22
pIC50 [3]: 6.79
pIC50 [4]: 7.09
pIC50 [5]: 7.59
pIC50 [6]: 8.40
pIC50 [7]: 7.11
pIC50 [8]: 7.96
pIC50 [9]: 5.06
pIC50 [10]: < 4.52
pIC50 [11]: 5.35
pIC50 [12]: < 4.00
pIC50 [13]: < 4.00
solubility [15]: 75%
solubility [16]: 15%
solubility [17]: 10%
half-life [30]: 2 h
concentration at 4.5 h [31]: 1500 nM
Structure (SMILES): COc1cnc(-c2ccc(Cn3c(CC(C)(C)C(=O)[O-])c(SC(C)(C)C)c4cc(OCc5ccc(C)cn5)ccc43)cc2)nc1.[Na+]
inhibition in vivo at 30 mg/kg [14]: 65%
inhibition in vivo at 30 mg/kg [18]: 57%
inhibition in vivo at 30 mg/kg [19]: 33%
inhibition [20]: Dose-dependent effect
inhibition [21]: Dose-dependent effect
inhibition (INH) [22]: 61%
inhibition (INH) [23]: 37%
inhibition (INH) [24]: 55%
inhibition [25]: inactive
inhibition [26]: inactive
inhibition [27]: inactive
Activity [28]: Non-toxic
Activity [29]: Non-toxic
Activity [32]: Non-toxic
Activity [33]: Non-toxic
